Measurements from ChEMBL document CHEMBL1139831, “The influence of modifications in imide fragment structure on 5-HT(1A) and 5-HT(7) receptor affinity and in vivo pharmacological properties of some new 1-(m-trifluoromethylphenyl)piperazines” (Bioorg Med Chem, 2007).

Assays:
Rattus norvegicus [1] = experiment: Effect on lower lip retraction in Wistar rat at 2.5 mg/kg; type: functional
Method in brief: (§1)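 Male Wistar rats (290–310 g) dosed ip in 1% Tween 80 (2 ml/kg), caged singly; lower lip retraction scored 15, 30 and 45 min after dosing as 0 (incisors not visible), 0.5 (partly) or 1 (completely visible), totals up to 3 per rat. n = 6 per group; one-way ANOVA followed by Dunnett's test.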

Rattus norvegicus [2] = experiment: Effect on lower lip retraction in Wistar rat at 5 mg/kg; type: functional; method in brief: as §1
Rattus norvegicus [3] = experiment: Effect on lower lip retraction in Wistar rat at 10 mg/kg; type: functional; method in brief: as §1
Rattus norvegicus [4] = experiment: Effect on 8-OH-DPAT-induced lower lip retraction in Wistar rat at 2.5 mg/kg; type: functional
Mus musculus [5] = experiment: Anxiolytic activity in Swiss Albino mouse assessed as number of punished crossings for 60 secs at 2.5 mg/kg administered 30 mins before the test by four-plate test; type: functional
Method in brief: (§2)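 Male Albino Swiss mice (24–28 g), compound suspended in 1% aqueous Tween 80, given ip (10 ml/kg). Mouse placed in box with four metal floor plates, 15 s exploration, then floor electrified (120 V, 0.5 s) at each plate-to-plate crossing, no new shock for 3 s. Punished crossings counted over 60 s. n = 9-10/group; one-way ANOVA then Dunnett's test.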

Mus musculus [6] = experiment: Anxiolytic activity in Swiss Albino mouse assessed as number of punished crossings for 60 secs at 5 mg/kg administered 30 mins before the test by four-plate test; type: functional
Method in brief: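 Male Albino Swiss mice dosed ip (1% aqueous Tween 80, 10 ml/kg) 30 min beforehand. Opaque box floored with four metal plates; 15 s free exploration, then each plate-to-plate crossing triggers a 0.5 s, 120 V floor shock, with no new shock for 3 s if running continues. Punished crossings counted over 60 s; n = 9-10, ANOVA plus Dunnett's test.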

Mus musculus [7] = experiment: Anxiolytic activity in Swiss Albino mouse assessed as number of punished crossings for 60 secs at 10 mg/kg administered 30 mins before the test by four-plate test; type: functional; method in brief: as §2
Mus musculus [8] = experiment: Antidepressant activity in Swiss Albino mouse assessed as immobility time during final 4 mins of 6 mins session at 5 mg/kg administered 30 mins before the test by forced-swimming test; type: functional
Method in brief: (§3)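 Male Albino Swiss mice (24–28 g), compound given ip in 1% aqueous Tween 80 (10 ml/kg), 30 min before test. Mouse placed singly in glass cylinder (25 cm high, 10 cm diameter) holding 6 cm water at 23–25 °C for 6 min; immobility (floating, only small head-keeping movements) timed over last 4 min. n = 9-10 per group; one-way ANOVA then Dunnett's test.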

[9] = biological target: T1, 5-hydroxytryptamine receptor 1A (Rattus norvegicus, UniProt P19327); experiment: Displacement of [3H]8-OH-DPAT from 5HT1A in rat hippocampal membranes; type: cell membranes, Hippocampus, Membrane
T1 sequence (P19327 whole entry): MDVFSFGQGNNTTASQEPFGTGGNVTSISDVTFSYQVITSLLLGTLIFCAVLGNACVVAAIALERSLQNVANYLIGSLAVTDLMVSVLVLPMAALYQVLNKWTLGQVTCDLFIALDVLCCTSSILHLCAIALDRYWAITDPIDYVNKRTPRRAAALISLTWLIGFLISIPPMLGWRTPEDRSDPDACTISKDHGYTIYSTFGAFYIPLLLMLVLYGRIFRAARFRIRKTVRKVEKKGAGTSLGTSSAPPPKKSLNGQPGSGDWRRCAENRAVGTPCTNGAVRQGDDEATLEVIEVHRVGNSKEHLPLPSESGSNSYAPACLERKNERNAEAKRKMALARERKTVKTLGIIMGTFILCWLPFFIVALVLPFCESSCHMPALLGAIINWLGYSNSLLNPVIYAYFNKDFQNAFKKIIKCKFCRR
Method in brief: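 Rat hippocampal membranes, [3H]-8-OH-DPAT as radioligand, 5-HT defining nonspecific binding. 7–9 drug concentrations run in triplicate, at least three separate experiments. Filtration through GF/B filters with three ice-cold buffer washes, scintillation counting. Ki from non-linear regression of binding isotherms via Cheng-Prusoff equation.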

D(2) dopamine receptor = D(2) dopamine receptor (Rattus norvegicus, UniProt P61169); experiment: Displacement of [3H]spiperone from dopamine D2 receptor in rat striatal membranes; type: cell membranes, Membrane
Method in brief: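 Competition binding on rat striatal membranes using [3H]-spiperone, butaclamol for nonspecific binding; filtration through GF/B filters and scintillation counting. Run at two compound concentrations, each in triplicate, and affinity expressed as estimated Ki.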

[10] = Displacement of [3H]prazosin from adrenergic alpha1 receptor in rat cortical membranes; type: cell membranes, Membrane
Method in brief: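 Rat cortical membranes with [3H]-prazosin; phentolamine defines nonspecific binding. 7–9 drug concentrations in triplicate, at least three separate experiments; stopped by GF/B filtration with three ice-cold buffer washes, bound radioactivity by liquid scintillation counting; Ki from non-linear regression and Cheng-Prusoff equation.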

[11] = biological target: 5-hydroxytryptamine receptor 7 (Homo sapiens, UniProt P34969); experiment: Displacement of [3H]5-CT from human 5HT7 expressed in HEK293 cells; type: cell-based
Method in brief: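 HEK293 cells stably transfected with human 5-HT7(b) cDNA; membranes (10 µg protein) incubated 1 h at 37 °C in 50 mM Tris-HCl pH 7.4 with 4 mM MgCl2, 0.1 mM pargyline, 0.1% ascorbic acid, 0.5 nM [3H]-5-CT and 7–9 test concentrations in triplicate; 10 µM 5-HT defines nonspecific binding. GF/B filtration, scintillation counting; Ki via Cheng-Prusoff from ≥3 experiments.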

Mus musculus [12] = experiment: Antidepressant activity in Swiss Albino mouse assessed as immobility time during final 4 mins of 6 mins session at 10 mg/kg administered 30 mins before the test by forced-swimming test; type: functional; method in brief: as §3
Mus musculus [13] = experiment: Effect on locomotor activity in Swiss Albino mouse assessed as number of crossings in 6 mins at 5 mg/kg administered 30 mins before the test; type: functional
Method in brief: (§4)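 Male Albino Swiss mice (24–28 g) given compound ip (suspension in 1% aqueous Tween 80, 10 ml/kg). Animals housed singly in plastic cages in a multichannel photobeam activity monitor. Ambulation crossings counted over first 6 min and over 30-min session. n = 9-10/group; one-way ANOVA then Dunnett's test.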

Mus musculus [14] = experiment: Effect on locomotor activity in Swiss Albino mouse assessed as number of crossings in 30 mins at 5 mg/kg administered 30 mins before the test; type: functional
Method in brief: (§5)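 Male Albino Swiss mice given compound ip (1% Tween 80, 10 ml/kg) 30 min before placement singly in plastic cages in a multichannel photobeam activity monitor; ambulation crossings counted over the first 6 min and over a 30 min session. n = 9-10 per group; ANOVA then Dunnett's test.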

Mus musculus [15] = experiment: Effect on locomotor activity in Swiss Albino mouse assessed as number of crossings in 6 mins at 10 mg/kg administered 30 mins before the test; type: functional; method in brief: as §4
Mus musculus [16] = experiment: Effect on locomotor activity in Swiss Albino mouse assessed as number of crossings in 30 mins at 10 mg/kg administered 30 mins before the test; type: functional; method in brief: as §5
Mus musculus [17] = species: Mus musculus; conditions: Swiss Albino, 5 mg/kg
Mus musculus [18] = species: Mus musculus; conditions: Swiss Albino, 10 mg/kg
Mus musculus [19] = species: Mus musculus; conditions: Swiss Albino, 5 mg/kg; remark: listed apart in the source
Mus musculus [20] = species: Mus musculus; conditions: Swiss Albino, 10 mg/kg; remark: listed apart in the source
Mus musculus [21] = species: Mus musculus; conditions: Swiss Albino, 10 mg/kg; remark: listed apart in the source
Mus musculus [22] = species: Mus musculus; conditions: Swiss Albino, 10 mg/kg; remark: listed apart in the source
Mus musculus [23] = species: Mus musculus; conditions: Swiss Albino, 5 mg/kg; remark: listed apart in the source
Mus musculus [24] = species: Mus musculus; conditions: Swiss Albino, 10 mg/kg; remark: listed apart in the source
Mus musculus [25] = species: Mus musculus; conditions: Swiss Albino, 5 mg/kg; remark: listed apart in the source
Mus musculus [26] = species: Mus musculus; conditions: Swiss Albino, 10 mg/kg; remark: listed apart in the source
Rattus norvegicus [27] = experiment: Effect on 8-OH-DPAT-induced lower lip retraction in Wistar rat at 5 mg/kg; type: functional
Rattus norvegicus [28] = experiment: Effect on 8-OH-DPAT-induced lower lip retraction in Wistar rat at 10 mg/kg; type: functional
Mus musculus [29] = species: Mus musculus; conditions: Swiss Albino, 20 mg/kg
Mus musculus [30] = species: Mus musculus; conditions: Swiss Albino, 20 mg/kg; remark: listed apart in the source
Mus musculus [31] = species: Mus musculus; conditions: Swiss Albino, 20 mg/kg; remark: listed apart in the source
Mus musculus [32] = species: Mus musculus; conditions: Swiss Albino, 10 mg/kg; remark: listed apart in the source
Mus musculus [33] = species: Mus musculus; conditions: Swiss Albino, 20 mg/kg; remark: listed apart in the source
Mus musculus [34] = species: Mus musculus; conditions: Swiss Albino, 20 mg/kg; remark: listed apart in the source
Rattus norvegicus [35] = experiment: Effect on lower lip retraction in Wistar rat at 20 mg/kg; type: functional; method in brief: as §1
Rattus norvegicus [36] = experiment: Effect on 8-OH-DPAT-induced lower lip retraction in Wistar rat at 20 mg/kg; type: functional
Rattus norvegicus [37] = experiment: Effect on lower lip retraction in Wistar rat at 0.1 mg/kg; type: functional; method in brief: as §1
Rattus norvegicus [38] = experiment: Effect on 8-OH-DPAT-induced lower lip retraction in Wistar rat at 0.1 mg/kg; type: functional

Chain of D(2) dopamine receptor (P61169 whole entry): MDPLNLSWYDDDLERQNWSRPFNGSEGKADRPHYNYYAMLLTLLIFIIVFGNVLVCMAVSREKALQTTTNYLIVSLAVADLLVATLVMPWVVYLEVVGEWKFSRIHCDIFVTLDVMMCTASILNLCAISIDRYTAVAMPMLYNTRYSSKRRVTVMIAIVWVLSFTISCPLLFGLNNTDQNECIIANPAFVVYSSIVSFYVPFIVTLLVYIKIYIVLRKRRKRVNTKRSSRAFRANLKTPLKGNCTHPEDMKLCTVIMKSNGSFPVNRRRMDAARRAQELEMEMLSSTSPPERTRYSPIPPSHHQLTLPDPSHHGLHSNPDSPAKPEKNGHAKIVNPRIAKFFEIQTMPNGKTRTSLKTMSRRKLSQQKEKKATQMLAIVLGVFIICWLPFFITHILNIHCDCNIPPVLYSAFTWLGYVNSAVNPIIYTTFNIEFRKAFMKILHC
Chain of 5-hydroxytryptamine receptor 7 (P34969 whole entry): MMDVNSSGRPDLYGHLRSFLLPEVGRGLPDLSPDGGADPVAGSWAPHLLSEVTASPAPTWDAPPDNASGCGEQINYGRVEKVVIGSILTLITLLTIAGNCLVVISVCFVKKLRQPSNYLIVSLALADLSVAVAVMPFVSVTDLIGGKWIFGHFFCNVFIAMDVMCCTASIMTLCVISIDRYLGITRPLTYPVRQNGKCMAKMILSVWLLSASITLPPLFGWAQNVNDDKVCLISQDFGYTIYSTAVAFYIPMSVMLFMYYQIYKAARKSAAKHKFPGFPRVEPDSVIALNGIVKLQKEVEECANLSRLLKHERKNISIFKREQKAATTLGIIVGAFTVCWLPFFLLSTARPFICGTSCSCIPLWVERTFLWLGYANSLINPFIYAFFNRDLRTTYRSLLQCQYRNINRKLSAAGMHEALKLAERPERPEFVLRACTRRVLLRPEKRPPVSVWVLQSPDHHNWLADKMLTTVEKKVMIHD

Ki [9] [nM]	Ki (D(2) dopamine receptor) [nM]	Structure (SMILES)	Activity (Rattus norvegicus [1])	Activity (Rattus norvegicus [2])	Activity (Rattus norvegicus [3])	Activity (Rattus norvegicus [4])	Activity (Mus musculus [5])	Activity (Mus musculus [6])	Activity (Mus musculus [7])	Activity (Mus musculus [8]) [s]	Ki [10] [nM]	Ki [11] [nM]	Activity (Mus musculus [12]) [s]	Activity (Mus musculus [13])	Activity (Mus musculus [14])	Activity (Mus musculus [15])	deltaT (Mus musculus [18]) [°C]	deltaT (Mus musculus [20]) [°C]	deltaT (Mus musculus [24]) [°C]	deltaT (Mus musculus [26]) [°C]	also measured
3	> 5000	O=C1CCCC(=O)N1CCCCN1CCN(c2cccc(C(F)(F)F)c2)CC1	1.6	2.6	2.8	2.2	4.3	5.8	5.2	183.9	101	21	196.7	217.1	526.2	16.3	-1	-0.9	-1.3	-1.1	Activity (Mus musculus [16]): 179.3; deltaT (Mus musculus [17]): -0.4 °C; deltaT (Mus musculus [19]): -0.1 °C; deltaT (Mus musculus [21]): -1 °C; deltaT (Mus musculus [22]): -0.8 °C; deltaT (Mus musculus [23]): -0.5 °C; deltaT (Mus musculus [25]): -0.4 °C
–	–	CC1(C)CC(=O)N(CCCCN2CCN(c3cccc(C(F)(F)F)c3)CC2)C(=O)C1	–	–	–	–	5.3	6.9	7.6	157.7	127	46	112.1	121.7	730.8	23	–	–	–	–	Activity (Mus musculus [16]): 265.1
5.9	> 5000	O=C1C2=C(CCCC2)C(=O)N1CCCCN1CCN(c2cccc(C(F)(F)F)c2)CC1	1.9	2.2	2.2	2.3	–	–	–	–	30	134	–	–	–	–	0	0	0.2	0	Activity (Rattus norvegicus [27]): 1.5; Activity (Rattus norvegicus [28]): 1.1; deltaT (Mus musculus [29]): -1.3 °C; deltaT (Mus musculus [30]): -1.1 °C; deltaT (Mus musculus [31]): -0.6 °C; deltaT (Mus musculus [32]): -0.2 °C; deltaT (Mus musculus [33]): -1.8 °C; deltaT (Mus musculus [34]): -1.3 °C
–	–	COc1ccccc1N1CCN(CCN(C(=O)C2CCCCC2)c2ccccn2)CC1 [WAY-100,635]	–	–	–	–	–	–	–	–	–	–	–	–	–	–	–	–	–	–	Activity (Rattus norvegicus [37]): 0; Activity (Rattus norvegicus [38]): 0.2

Structure (SMILES)	Ki [9] [nM]	Ki (D(2) dopamine receptor) [nM]	Activity (Rattus norvegicus [1])	Activity (Rattus norvegicus [2])	Activity (Rattus norvegicus [3])	Activity (Rattus norvegicus [4])	Activity (Mus musculus [5])	Activity (Mus musculus [6])	Activity (Mus musculus [7])	Activity (Mus musculus [8]) [s]	Ki [10] [nM]	Ki [11] [nM]	Activity (Mus musculus [12]) [s]	Activity (Mus musculus [13])	Activity (Mus musculus [14])	Activity (Mus musculus [15])	deltaT (Mus musculus [18]) [°C]	deltaT (Mus musculus [20]) [°C]	deltaT (Mus musculus [24]) [°C]	deltaT (Mus musculus [26]) [°C]	also measured
CC1C(=O)N(CCCCN2CCN(c3cccc(C(F)(F)F)c3)CC2)C(=O)C1C (stereo unspecified)	2.2	4370	–	–	1.3	–	–	–	–	–	48	107	–	–	–	–	-0.4	-0.2	-0.1	-0.2	Activity (Rattus norvegicus [35]): 1.3; Activity (Rattus norvegicus [28]): 1.4; Activity (Rattus norvegicus [36]): 0.2; deltaT (Mus musculus [17]): -0.2 °C; deltaT (Mus musculus [19]): 0 °C; deltaT (Mus musculus [23]): -0.6 °C; deltaT (Mus musculus [25]): -0.4 °C
